Data set [1] concerns West Nile virus. Nature of the data set: Inhibition of recombinant West Nile virus NS2B-NS3 protease at 16 umol/L using pERTKR-AMC as substrate preincubated for 30 mins followed by substrate addition by fluorescence assay. In outline: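 Single-point screen of purified, pre-activated recombinant WNV NS2B-NS3 at 1 ng µL-1 final, in 50 mmol L-1 Tris with 30% glycerol, pH 9.5, and 1% DMSO final. Enzyme and compound (16 µmol L-1 final) were held 30 min at 21-22 °C before pERTKR-AMC was added. Fluorescence (ex 360/em 460 nm) was read continuously, with buffer/DMSO as negative control. Triplicate wells in three independent experiments; one-way ANOVA.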

Data set [2] relates to dengue virus type 4. Kind of data set: Antiviral activity against Dengue virus 4 infected in African green monkey Vero cells assessed as decrease in viral infection preincubated for 1 hr followed by cell addition and subsequent incubation for 1 hr and measured after 5 to 6 days by crystal violet staining-based assay. It is filed as functional, organism-based. In outline:
(§1)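 Virucidal plaque-reduction format. Virus suspension (50-100 PFU) was mixed 1:1 with compound at 3, 6, 12, 25, 50 or 100 µmol L-1 and held 1 h at 37 °C. The mixture went onto Vero monolayers (8 x 10^5 cells/well) for 1 h adsorption with shaking, then a 3% CMC overlay in 2x DMEM with 2% FBS for 5-6 days. Cells were formaldehyde-fixed and crystal violet-stained, plaques were counted, and EC50 came from nonlinear regression.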

Data set [3] concerns dengue virus type 3. Nature of the data set: Antiviral activity against Dengue virus 3 infected in African green monkey Vero cells assessed as decrease in viral infection preincubated for 1 hr followed by cell addition and subsequent incubation for 1 hr and measured after 5 to 6 days by crystal violet staining-based assay. It is filed as functional, organism-based. The method, boiled down:
as §1

Data set [4] is described as follows: Selectivity index, ratio of CC50 for African green monkey Vero cells to EC50 for Dengue virus 1 infected in African green monkey Vero cells. It is filed as toxicity. The settings on record: Vero cells infected with Dengue virus 1, read-out: Ratio CC50/EC50. In outline: (§2)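 Selectivity index calculated as CC50 from the 24 h Vero MTT assay divided by EC50 from the virucidal plaque-reduction assay for each DENV serotype.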

Data set [5] can be described thus: Cytotoxicity against African green monkey Vero cells after 24 hrs by MTT assay. It is filed as cell-based. Particulars: chlorocebus sabaeus. The method, boiled down: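 Vero cells (5 x 10^4/well) were exposed for 24 h at 37 °C to eight concentrations (4-1000 µmol L-1) in MEM with 2% FBS and 1% DMSO. MTT was added for 4 h, formazan was dissolved in DMSO, and absorbance was read at 550 nm. CC50 was derived by curve fitting.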

Data set [6] concerns dengue virus type 2. Nature of the data set: Antiviral activity against Dengue virus 2 infected in African green monkey Vero cells assessed as decrease in viral infection preincubated for 1 hr followed by cell addition and subsequent incubation for 1 hr and measured after 5 to 6 days by crystal violet staining-based assay. It is filed as functional, organism-based. The method, boiled down: as §1

The nature of data set [7]: Selectivity index, ratio of CC50 for African green monkey Vero cells to EC50 for Dengue virus 4 infected in African green monkey Vero cells. It is filed as toxicity. Particulars: Vero cells infected with Dengue virus 4, read-out: Ratio CC50/EC50. The method, boiled down:
as §2

Data set [8] can be described thus: Non-competitive inhibition of recombinant West Nile virus NS2B-NS3 protease using pERTKR-AMC as substrate preincubated for 30 mins followed by substrate addition by Lineweaver-Burk plot analysis. The method, boiled down: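 Kinetic series with WNV protease at 37.04 nmol L-1 (1 ng µL-1), inhibitor at 2, 4 and 8 µmol L-1, and pERTKR-AMC at five levels ([…] as printed). Fluorescence was read every 30 s in triplicate wells, and velocities (RFU/min) were computed for each substrate/inhibitor pair. Ki came from nonlinear enzyme-kinetics regression.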

Data set [9] in a line: Selectivity index, ratio of CC50 for African green monkey Vero cells to EC50 for Dengue virus 3 infected in African green monkey Vero cells. It is filed as toxicity. Particulars: Vero cells infected with Dengue virus 3, read-out: Ratio CC50/EC50. In outline:
as §2

Data set [10] can be described thus: (§3) Inhibition of recombinant West Nile virus NS2B-NS3 protease using pERTKR-AMC as substrate preincubated for 30 mins followed by substrate addition by fluorescence assay. The method, boiled down:
(§4)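 Same protease format (1 ng µL-1 enzyme, Tris/30% glycerol pH 9.5, 30 min preincubation at 21-22 °C, pERTKR-AMC, ex 360/em 460 nm). Eight inhibitor concentrations spanning 66-0.5 µmol L-1 were tested, with reads every 30 s for 5 min. Triplicate wells in three independent experiments; IC50 from four-parameter nonlinear regression (Hill slope).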

Data set [11] has as its system West Nile virus. Described as §3. In outline:
as §4

For data set [12], the system named is dengue virus type 1. Nature of the data set: Antiviral activity against Dengue virus 1 infected in African green monkey Vero cells assessed as decrease in viral infection preincubated for 1 hr followed by cell addition and subsequent incubation for 1 hr and measured after 5 to 6 days by crystal violet staining-based assay. It is filed as functional, organism-based. The method, boiled down:
as §1

Data set [13] can be described thus: Selectivity index, ratio of CC50 for African green monkey Vero cells to EC50 for Dengue virus 2 infected in African green monkey Vero cells. It is filed as toxicity. Particulars: Vero cells infected with Dengue virus 2, read-out: Ratio CC50/EC50. In outline:
as §2

The source made the active and inactive calls. The calls are words filed in the database; no cut-off is given here.

With `O=C1C(=Cc2ccco2)C(=O)c2ccccc21`, the inhibition (as a rule, how much of the control response was suppressed) in [1] is “inactive”.
As for `COc1cc(C=C2C(=O)c3ccccc3C2=O)cc(OC)c1O`, the inhibition entry in [1] was “Active”.
On to `COc1ccc(C=C2C(=O)c3ccccc3C2=O)cc1`, for which the inhibition result in data set [1] is “inactive”.
For the compound `O=C1C(=Cc2ccc([N+](=O)[O-])cc2)C(=O)c2ccccc21`, in data set [1], the inhibition result was “inactive”.
With `COc1ccc(C=C2C(=O)c3ccccc3C2=O)cc1O`, the inhibition entry in [1] is “Active”.
For `O=C1C(=Cc2ccc(O)c(O)c2)C(=O)c2ccccc21`, the EC50 (in general, the midpoint of the concentration-response curve) is 29.9 µM in data set [2], 1.82 µM in [3], 20.4 µM in data set [6] and 7.97 µM in [12]. In addition, the selectivity ratio in data set [4] is 34; in data set [7], 9; in data set [9], 147; in data set [13] it was 13. Moreover, the CC50 (usually the concentration giving 50% cytotoxicity) at 24 h in data set [5] was 268 µM. The Ki (in general, a measure of affinity in units of concentration, obtained from inhibition or displacement) in data set [8] was determined as 1.25 µM. The values for the inhibition in data set [1] and in data set [11] were 100% and “Dose-dependent effect”, respectively. For the same compound, in data set [10], the IC50 (commonly the concentration needed to halve the response being measured) stood at 3 µM.
As to `O=C1C(=Cc2ccccc2)C(=O)c2ccccc21`, the inhibition result in data set [1] is “inactive”.
Turning to `O=C1C(=Cc2ccc(O)cc2)C(=O)c2ccccc21`, the EC50 in data set [2] is 55.9 µM; in [3], 21 µM; in data set [6], 39.2 µM; in data set [12], 46.6 µM. Further, the selectivity ratio is 2 in data set [4], 2 in data set [7], 4 in [9] and 2 in data set [13]. This compound registered a CC50 at 24 h in data set [5] of 89.7 µM. Also, in data set [8], the Ki worked out at 12.3 µM. Also, the inhibition is 41% in data set [1] and “Dose-dependent effect” in [11]. The IC50 in data set [10] is 11 µM.
As to `N#Cc1ccc(C=C2C(=O)c3ccccc3C2=O)cc1`, the inhibition result in [1] was “inactive”.
On to `CN(C)c1ccc(C=C2C(=O)c3ccccc3C2=O)cc1`, for which the inhibition result in [1] is “inactive”.
As for `COc1cc(C=C2C(=O)c3ccccc3C2=O)ccc1O`, in [1], the inhibition result is “Active”.
For `O=C1C(=Cc2ccc3c(c2)OCO3)C(=O)c2ccccc21`, in data set [1], the inhibition entry is “inactive”.
As to `COc1ccc(C=C2C(=O)c3ccccc3C2=O)cc1OC`, in data set [1], the inhibition result is “inactive”.
`O=C1C(=Cc2ccc(F)cc2)C(=O)c2ccccc21`: in data set [1], the inhibition result is “inactive”.
Consider `COc1cc(C=C2C(=O)c3ccccc3C2=O)cc(OC)c1OC`, for which the inhibition result in data set [1] was “inactive”.
As for `O=C1C(=Cc2ccc(Br)cc2)C(=O)c2ccccc21`, the inhibition result in data set [1] was “inactive”.

For the origin of these results see ChEMBL document CHEMBL4196056, “Zirconium catalyzed synthesis of 2-arylidene Indan-1,3-diones and evaluation of their inhibitory activity against NS2B-NS3 WNV protease” (Eur J Med Chem, 2018).
